Data as given in ChEMBL document CHEMBL1147577, “Design, synthesis, and SAR of anthranilamide-based factor Xa inhibitors incorporating substituted biphenyl P4 motifs” (Bioorg Med Chem Lett, 2004).

Experiments:
Coagulation factor X [1] = target: T1, Coagulation factor X (Homo sapiens, UniProt P00742); assay: Inhibition of Coagulation factor X
Coagulation factor X [2] = target: T1, Coagulation factor X; assay: Inhibitory concentration against coagulation factor Xa.
Coagulation factor X [3] = target: T1, Coagulation factor X; assay: Concentration required to double the lag time of maximum thrombin generation in human plasma-based thrombin generation assay.; type: functional, cell-free
Summary of the method: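 Human plasma treated with reptilase, mixed with inhibitor serially diluted from DMSO stock, then chromogenic substrate H-b-Ala-Gly-Arg-p-nitroanilide and CaCl2. Thrombin generation started with 640 pmol/L recombinant tissue factor. Absorbance at 405 nm followed at 37 °C for 22 min. Reported as 2XTG, the inhibitor concentration that doubles the time to maximum thrombin generation.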

[4] = Oral bioavailability in rat; type: ADME, organism-based; conditions: in vivo
Summary of the method: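 Sprague–Dawley rats given 6 mg/kg orally, with oral bioavailability calculated.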

[5] = target: Vitamin K-dependent protein C (Homo sapiens, UniProt P04070); assay: Inhibitory activity against activated protein C was determined
Kallikrein-1 = Kallikrein-1 (Homo sapiens, UniProt P06870); assay: Inhibitory activity against kallikrein was determined
[6] = target: Plasminogen (Homo sapiens) (UniProt P00747); assay: Inhibitory activity against plasmin was determined
Serine protease 1 = Serine protease 1 (Homo sapiens, UniProt P07477); assay: Inhibitory concentration against trypsin was determined
[7] = target: Tissue-type plasminogen activator (Homo sapiens, UniProt P00750); assay: Inhibitory activity against tissue type plasminogen activator was determined
Chain of Tissue-type plasminogen activator (P00750 whole entry): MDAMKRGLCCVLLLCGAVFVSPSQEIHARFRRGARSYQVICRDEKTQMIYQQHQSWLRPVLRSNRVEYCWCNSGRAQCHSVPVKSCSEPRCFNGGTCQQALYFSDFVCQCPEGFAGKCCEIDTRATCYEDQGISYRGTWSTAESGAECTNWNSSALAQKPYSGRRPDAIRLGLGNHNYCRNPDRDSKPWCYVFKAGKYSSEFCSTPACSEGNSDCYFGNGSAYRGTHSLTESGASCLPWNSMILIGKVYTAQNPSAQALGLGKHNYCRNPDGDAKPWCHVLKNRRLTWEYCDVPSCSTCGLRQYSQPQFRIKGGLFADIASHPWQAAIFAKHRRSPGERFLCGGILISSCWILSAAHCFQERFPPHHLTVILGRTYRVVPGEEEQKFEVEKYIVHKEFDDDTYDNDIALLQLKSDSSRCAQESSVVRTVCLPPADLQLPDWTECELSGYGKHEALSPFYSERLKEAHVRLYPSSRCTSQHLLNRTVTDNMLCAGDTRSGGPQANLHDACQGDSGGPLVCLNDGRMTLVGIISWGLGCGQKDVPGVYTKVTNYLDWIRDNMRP

T1 sequence (P00742 41-179 limits assumed): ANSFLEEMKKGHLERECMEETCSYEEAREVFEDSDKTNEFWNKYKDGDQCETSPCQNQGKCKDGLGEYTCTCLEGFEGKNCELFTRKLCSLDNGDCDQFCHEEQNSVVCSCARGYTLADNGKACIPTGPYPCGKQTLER
T1 sequence (P00742 235-488 limits assumed): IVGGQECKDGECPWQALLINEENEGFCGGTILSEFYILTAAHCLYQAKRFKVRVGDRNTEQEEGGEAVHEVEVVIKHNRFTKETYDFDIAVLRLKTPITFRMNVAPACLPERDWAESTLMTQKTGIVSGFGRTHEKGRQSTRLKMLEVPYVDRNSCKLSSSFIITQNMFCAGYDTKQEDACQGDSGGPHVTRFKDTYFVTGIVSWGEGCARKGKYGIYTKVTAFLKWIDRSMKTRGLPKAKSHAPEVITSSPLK
Chain of Serine protease 1 (P07477 whole entry): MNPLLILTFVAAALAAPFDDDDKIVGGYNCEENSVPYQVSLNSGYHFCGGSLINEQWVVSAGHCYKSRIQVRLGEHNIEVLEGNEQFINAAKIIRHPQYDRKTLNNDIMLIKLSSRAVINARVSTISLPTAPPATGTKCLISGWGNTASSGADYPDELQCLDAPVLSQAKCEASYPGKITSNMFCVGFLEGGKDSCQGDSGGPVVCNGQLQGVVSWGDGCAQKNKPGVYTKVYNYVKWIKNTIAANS
Chain of Kallikrein-1 (P06870 whole entry): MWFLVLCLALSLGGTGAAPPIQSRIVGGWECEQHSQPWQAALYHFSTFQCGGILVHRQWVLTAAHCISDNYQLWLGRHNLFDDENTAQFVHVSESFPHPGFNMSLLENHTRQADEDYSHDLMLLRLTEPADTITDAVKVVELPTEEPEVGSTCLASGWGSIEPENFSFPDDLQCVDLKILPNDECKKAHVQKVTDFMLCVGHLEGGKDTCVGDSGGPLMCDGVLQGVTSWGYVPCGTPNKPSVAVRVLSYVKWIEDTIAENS
Chain of Vitamin K-dependent protein C (P04070 43-197 limits assumed): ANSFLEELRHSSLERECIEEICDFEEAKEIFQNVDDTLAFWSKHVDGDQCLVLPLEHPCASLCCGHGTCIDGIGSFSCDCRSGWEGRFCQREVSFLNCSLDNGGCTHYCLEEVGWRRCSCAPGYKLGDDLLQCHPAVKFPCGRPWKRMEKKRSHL
Chain of Vitamin K-dependent protein C (P04070 212-461 limits assumed): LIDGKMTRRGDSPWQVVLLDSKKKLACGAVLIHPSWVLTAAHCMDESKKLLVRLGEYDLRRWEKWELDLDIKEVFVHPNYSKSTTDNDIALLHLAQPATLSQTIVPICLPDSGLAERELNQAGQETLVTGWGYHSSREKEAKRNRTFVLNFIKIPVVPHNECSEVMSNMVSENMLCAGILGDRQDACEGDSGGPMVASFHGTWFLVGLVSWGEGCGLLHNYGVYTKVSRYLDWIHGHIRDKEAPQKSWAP
Chain of Plasminogen (Homo sapiens) (P00747 whole entry, looked up): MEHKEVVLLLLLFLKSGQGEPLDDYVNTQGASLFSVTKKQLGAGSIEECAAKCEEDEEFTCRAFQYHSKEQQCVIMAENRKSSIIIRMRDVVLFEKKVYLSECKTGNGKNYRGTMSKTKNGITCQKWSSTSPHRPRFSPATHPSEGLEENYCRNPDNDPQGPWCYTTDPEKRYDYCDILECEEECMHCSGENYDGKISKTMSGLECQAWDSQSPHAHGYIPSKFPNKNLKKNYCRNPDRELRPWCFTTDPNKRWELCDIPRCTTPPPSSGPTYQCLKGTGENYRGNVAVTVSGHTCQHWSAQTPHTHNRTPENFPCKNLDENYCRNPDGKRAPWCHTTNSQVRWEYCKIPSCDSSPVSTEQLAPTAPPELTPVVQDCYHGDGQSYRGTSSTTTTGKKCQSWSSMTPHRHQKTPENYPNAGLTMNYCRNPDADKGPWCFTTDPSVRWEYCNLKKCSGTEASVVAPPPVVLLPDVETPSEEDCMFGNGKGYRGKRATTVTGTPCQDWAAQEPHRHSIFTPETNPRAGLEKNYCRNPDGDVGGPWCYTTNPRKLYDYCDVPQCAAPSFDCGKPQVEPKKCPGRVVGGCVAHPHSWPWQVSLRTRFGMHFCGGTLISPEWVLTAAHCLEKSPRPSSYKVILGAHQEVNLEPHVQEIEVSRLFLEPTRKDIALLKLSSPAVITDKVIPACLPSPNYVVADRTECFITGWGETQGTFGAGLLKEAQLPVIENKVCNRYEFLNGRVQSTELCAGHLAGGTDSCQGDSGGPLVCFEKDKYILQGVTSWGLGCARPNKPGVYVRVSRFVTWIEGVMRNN

CN(C)c1ccccc1-c1ccc(C(=O)Nc2ccc(Cl)cc2C(=O)Nc2ccc(Cl)cn2)cc1
Ki (Coagulation factor X [1]): 0.1 nM | IC50 (Coagulation factor X [2]): 0.9 nM | Activity (Coagulation factor X [3]): > 5 µM | bioavailability [4]: 100%

O=C(Nc1ccc(Cl)cc1C(=O)Nc1ccc(Cl)cn1)c1ccc(-c2cccc(N3CCCNCC3)c2)cc1
IC50 (Coagulation factor X [2]): 32 nM

Nc1ccc(C(=O)Nc2ccc(Br)cn2)c(NC(=O)c2ccc(-c3ccccc3S(N)(=O)=O)cc2)c1
IC50 (Coagulation factor X [2]): 6.2 nM | Activity (Coagulation factor X [3]): > 5 µM

CN(C)c1cccc(-c2ccc(C(=O)Nc3ccc(Cl)cc3C(=O)Nc3ccc(Cl)cn3)cc2)c1
IC50 (Coagulation factor X [2]): 3.5 nM

O=C(Nc1ccc(Cl)cc1C(=O)Nc1ccc(Cl)cn1)c1ccc(-c2ccccc2N2CCCC2)cc1
IC50 (Coagulation factor X [2]): 2.8 nM

CN(C)C(=N)c1ccc(-c2ccc(C(=O)Nc3ccc(Cl)cc3C(=O)Nc3ccc(Cl)cn3)cc2)cc1
IC50 (Coagulation factor X [2]): 60 nM

CN1CCCN(c2cccc(-c3ccc(C(=O)Nc4ccc(Cl)cc4C(=O)Nc4ccc(Cl)cn4)cc3)c2)CC1
IC50 (Coagulation factor X [2]): 22 nM

CN1CCN(c2cccc(-c3ccc(C(=O)Nc4ccc(Cl)cc4C(=O)Nc4ccc(Cl)cn4)cc3)c2)CC1
IC50 (Coagulation factor X [2]): 23 nM

CN1CCN(c2ccccc2-c2ccc(C(=O)Nc3ccc(Cl)cc3C(=O)Nc3ccc(Cl)cn3)cc2)CC1
Ki (Coagulation factor X [1]): 0.9 nM | IC50 (Coagulation factor X [2]): 3.5 nM | Activity (Coagulation factor X [3]): > 5 µM

NS(=O)(=O)c1ccccc1-c1ccc(C(=O)Nc2ccccc2C(=O)Nc2ccc(Br)cn2)cc1
IC50 [5]: > 10 µM | IC50 (Kallikrein-1): 2100 nM | IC50 [6]: > 10 µM | IC50 (Serine protease 1): > 10 µM | IC50 (Coagulation factor X [2]): 3.4 nM | Activity (Coagulation factor X [3]): > 5 µM | IC50 [7]: > 10 µM

CN(C)C(=N)c1cccc(-c2ccc(C(=O)Nc3ccc(Cl)cc3C(=O)Nc3ccc(Cl)cn3)cc2)c1
Ki (Coagulation factor X [1]): 1 nM | IC50 (Coagulation factor X [2]): 2 nM | Activity (Coagulation factor X [3]): > 5 µM

Nc1ccc(NC(=O)c2ccc(-c3ccccc3S(N)(=O)=O)cc2)c(C(=O)Nc2ccc(Cl)cn2)c1
IC50 (Coagulation factor X [2]): 6.7 nM | Activity (Coagulation factor X [3]): 3 µM

NC(N)=NCc1ccccc1-c1ccc(C(=O)Nc2ccc(Cl)cc2C(=O)Nc2ccc(Cl)cn2)cc1
Ki (Coagulation factor X [1]): 0.3 nM | IC50 (Coagulation factor X [2]): 1.2 nM | bioavailability [4]: < 1%

NS(=O)(=O)c1ccccc1-c1ccc(C(=O)Nc2cnccc2C(=O)Nc2ccc(Cl)cn2)cc1
IC50 (Coagulation factor X [2]): 23 nM | Activity (Coagulation factor X [3]): 4.9 µM

O=C(Nc1ccc(Cl)cc1C(=O)Nc1ccc(Cl)cn1)c1ccc(-c2ccccc2N2CCC(O)CC2)cc1
Ki (Coagulation factor X [1]): 0.2 nM | IC50 (Coagulation factor X [2]): 1 nM | Activity (Coagulation factor X [3]): > 5 µM | bioavailability [4]: 32%

NS(=O)(=O)c1ccccc1-c1ccc(C(=O)Nc2ncccc2C(=O)Nc2ccc(Cl)cn2)cc1
IC50 (Coagulation factor X [2]): 48 nM | Activity (Coagulation factor X [3]): > 5 µM

CNc1cccc(-c2ccc(C(=O)Nc3ccc(Cl)cc3C(=O)Nc3ccc(Cl)cn3)cc2)c1
IC50 (Coagulation factor X [2]): 2.3 nM

CNc1ccccc1-c1ccc(C(=O)Nc2ccc(Cl)cc2C(=O)Nc2ccc(Cl)cn2)cc1
IC50 (Coagulation factor X [2]): 4.1 nM

CC(=O)Nc1ccc(NC(=O)c2ccc(-c3ccccc3S(N)(=O)=O)cc2)c(C(=O)Nc2ccc(Br)cn2)c1
IC50 (Coagulation factor X [2]): 370 nM

CN1CCCN(c2ccccc2-c2ccc(C(=O)Nc3ccc(Cl)cc3C(=O)Nc3ccc(Cl)cn3)cc2)CC1
Ki (Coagulation factor X [1]): 0.8 nM | IC50 (Coagulation factor X [2]): 3.1 nM | Activity (Coagulation factor X [3]): > 5 µM

NS(=O)(=O)c1ccccc1-c1ccc(C(=O)Nc2ccc(-n3ccnc3)cc2C(=O)Nc2ccc(Br)cn2)cc1
IC50 (Coagulation factor X [2]): 128 nM

CN1CCN(c2ccc(NC(=O)c3ccc(-c4ccccc4S(N)(=O)=O)cc3)c(C(=O)Nc3ccc(Br)cn3)c2)CC1
IC50 (Coagulation factor X [2]): 1550 nM

O=C(Nc1ccc(Cl)cc1C(=O)Nc1ccc(Cl)cn1)c1ccc(-c2cccc(N3CCNCC3)c2)cc1
IC50 (Coagulation factor X [2]): 39 nM

CC(=N)NCc1cccc(-c2ccc(C(=O)Nc3ccc(Cl)cc3C(=O)Nc3ccc(Cl)cn3)cc2)c1
Ki (Coagulation factor X [1]): 1.8 nM | IC50 (Coagulation factor X [2]): 4.4 nM | Activity (Coagulation factor X [3]): > 5 µM

NS(=O)(=O)c1ccccc1-c1ccc(C(=O)NCCC(=O)Nc2ccc(Br)cn2)cc1
IC50 (Coagulation factor X [2]): 12 nM

N=C(N)c1ccc(-c2ccc(C(=O)Nc3ccc(Cl)cc3C(=O)Nc3ccc(Cl)cn3)cc2)cc1
IC50 (Coagulation factor X [2]): 66 nM

O=C(Nc1ccc(Cl)cc1C(=O)Nc1ccc(Cl)cn1)c1ccc(-c2ccccc2N2CCC(C(=O)O)CC2)cc1
Ki (Coagulation factor X [1]): 0.012 nM | IC50 (Coagulation factor X [2]): 0.4 nM | Activity (Coagulation factor X [3]): > 5 µM

N=C(N)NCc1cccc(-c2ccc(C(=O)Nc3ccc(Cl)cc3C(=O)Nc3ccc(Cl)cn3)cc2)c1
IC50 (Coagulation factor X [2]): 9.5 nM | Activity (Coagulation factor X [3]): > 5 µM | bioavailability [4]: < 1%

O=C(Nc1ccc(Cl)cc1C(=O)Nc1ccc(Cl)cn1)c1ccc(-c2ccccc2N2CCNCC2)cc1
Ki (Coagulation factor X [1]): 1 nM | IC50 (Coagulation factor X [2]): 4.1 nM | Activity (Coagulation factor X [3]): > 5 µM

NS(=O)(=O)c1ccccc1-c1ccc(C(=O)Nc2ccncc2C(=O)Nc2ccc(Cl)cn2)cc1
IC50 (Coagulation factor X [2]): 18 nM | Activity (Coagulation factor X [3]): 2.2 µM

O=C(Nc1ccc(Cl)cc1C(=O)Nc1ccc(Cl)cn1)c1ccc(-c2cccc(N3CCCCC3)c2)cc1
IC50 (Coagulation factor X [2]): 16 nM

O=C(Nc1ccc(Cl)cc1C(=O)Nc1ccc(Cl)cn1)c1ccc(-c2cccc(N3CCCC3)c2)cc1
IC50 (Coagulation factor X [2]): 5.3 nM

NS(=O)(=O)c1ccccc1-c1ccc(C(=O)Nc2ccccc2C(=O)Nc2ccc(Cl)cn2)cc1
IC50 (Coagulation factor X [2]): 6.7 nM | Activity (Coagulation factor X [3]): > 5 µM

O=C(Nc1ccc(Cl)cc1C(=O)Nc1ccc(Cl)cn1)c1ccc(-c2ccccc2N2CCOCC2)cc1
IC50 (Coagulation factor X [2]): 4.1 nM

NS(=O)(=O)c1ccccc1-c1ccc(C(=O)Nc2cccnc2C(=O)Nc2ccc(Cl)cn2)cc1
IC50 (Coagulation factor X [2]): 26 nM | Activity (Coagulation factor X [3]): > 5 µM

CC(N)=NCc1ccccc1-c1ccc(C(=O)Nc2ccc(Cl)cc2C(=O)Nc2ccc(Cl)cn2)cc1
Ki (Coagulation factor X [1]): 0.1 nM | IC50 (Coagulation factor X [2]): 0.7 nM | bioavailability [4]: < 1%

NCc1ccccc1-c1ccc(C(=O)Nc2ccccc2C(=O)Nc2ccc(Cl)cn2)cc1
IC50 (Coagulation factor X [2]): 67 nM

N=C(N)NCc1ccccc1-c1ccc(C(=O)Nc2ccc(Cl)cc2C(=O)Nc2ccc(Cl)cn2)cc1
Activity (Coagulation factor X [3]): > 5 µM

O=C(Nc1ccc(Cl)cc1C(=O)Nc1ccc(Cl)cn1)c1ccc(-c2cccc(N3CCC(C(=O)O)CC3)c2)cc1
IC50 (Coagulation factor X [2]): 1.8 nM

O=C(Nc1ccc(Cl)cc1C(=O)Nc1ccc(Cl)cn1)c1ccc(-c2cccc(N3CCC(O)CC3)c2)cc1
IC50 (Coagulation factor X [2]): 7 nM

N=C(N)c1cccc(-c2ccc(C(=O)Nc3ccc(Cl)cc3C(=O)Nc3ccc(Cl)cn3)cc2)c1
Ki (Coagulation factor X [1]): 0.7 nM | IC50 (Coagulation factor X [2]): 1.6 nM | Activity (Coagulation factor X [3]): > 5 µM | bioavailability [4]: < 1%

Nc1cccc(-c2ccc(C(=O)Nc3ccc(Cl)cc3C(=O)Nc3ccc(Cl)cn3)cc2)c1
IC50 (Coagulation factor X [2]): 1.9 nM

O=C(Nc1ccc(Cl)cc1C(=O)Nc1ccc(Cl)cn1)c1ccc(-c2cccc(N3CCOCC3)c2)cc1
IC50 (Coagulation factor X [2]): 74 nM

O=C(Nc1ccc(Cl)cc1C(=O)Nc1ccc(Cl)cn1)c1ccc(-c2ccccc2N2CCCNCC2)cc1
Ki (Coagulation factor X [1]): 1.8 nM | IC50 (Coagulation factor X [2]): 5.6 nM | Activity (Coagulation factor X [3]): > 5 µM

CN(C)C(=N)c1ccccc1-c1ccc(C(=O)Nc2ccc(Cl)cc2C(=O)Nc2ccc(Cl)cn2)cc1
Ki (Coagulation factor X [1]): 0.1 nM | IC50 (Coagulation factor X [2]): 0.2 nM | Activity (Coagulation factor X [3]): 1.4 µM

CC(=N)NCc1ccccc1-c1ccc(C(=O)Nc2ccc(Cl)cc2C(=O)Nc2ccc(Cl)cn2)cc1
Activity (Coagulation factor X [3]): > 5 µM

Nc1ccccc1-c1ccc(C(=O)Nc2ccc(Cl)cc2C(=O)Nc2ccc(Cl)cn2)cc1
Ki (Coagulation factor X [1]): 0.2 nM | Activity (Coagulation factor X [3]): > 5 µM

Nc1ccc(NC(=O)c2ccc(-c3ccccc3S(N)(=O)=O)cc2)c(C(=O)Nc2ccc(Br)cn2)c1
IC50 (Coagulation factor X [2]): 4.6 nM | Activity (Coagulation factor X [3]): 2.8 µM

O=C(Nc1ccc(Cl)cc1C(=O)Nc1ccc(Cl)cn1)c1ccc(-c2ccccc2N2CCCCC2)cc1
IC50 (Coagulation factor X [2]): 2.8 nM
